Experimental findings from PubChem BioAssay are described below.

The source made the active and inactive calls.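 The calls were made as follows, unless noted: active = fluorescence slope after compound addition differing from the mean of all tested samples at 99.7% confidence, mostly higher but some lower; inactive = the rest.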

Assay [1] is described as follows: inhibitors of TNFa-induced NFkB p65 translocation, primary screen, imaging, HUVEC, MLSMR starter and 10KST1 sets (AID 438;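 active = inhibition above 20% together with a positive visual image hit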;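 also: compound added about 3h40 before a 20 min TNFalpha stimulation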;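 as to inhibition: signal is the nuclear over cytoplasmic p65 intensity ratio per well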). Conditions: HUVEC TNFa-induced p65 nuclear translocation; cell count: measured here: nuclei count (cytotoxicity indicator), at 2.08 µM; inhibition: at 2 µM, stronger effect = higher value, 0% TNFa-plus-vehicle, 100% no-TNFa wells.
Assay [2] in a line: endothelial E-selectin expression blockers – imaging, HUVEC, immunofluorescence, MLSMR starter and 10KST1 sets, primary screen (AID 487;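 active = visually confirmed hit in the image check and inhibition above 20%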;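 as to inhibition: signal is fraction of cell area covered by stained E-selectin grains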;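 as to nuclei count: 100% = median nuclei count of all wells on the same plate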). Particulars: HUVEC TNFalpha-induced E-selectin immunofluorescence imaging, at 2 µM; inhibition: stronger effect = higher value; nuclei count: measured here: cell number, toxicity.
The nature of assay [3]: Primary imaging screen for DUSP6 inhibitors that restore phospho-Erk in transfected HeLa cells, chemical complementation (AID 609;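 active = compounds giving at least 50% inhibition in the cell-based MKP-3 phosphatase rescue imaging test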;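 as to inhibition: phospho-Erk level distribution per well compared with pooled transfected vehicle control wells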). Conditions: HeLa MKP-3 transfected, phospho-Erk imaging KS statistic, at 10 µM, cells stimulated with TPA for 15 min.
Assay [4] concerns the target Dual specificity protein phosphatase 6 (Homo sapiens) (UniProt Q16828). Described as above. Conditions: HeLa MKP-3 transfected, phospho-Erk imaging KS statistic; at 10 µM; stronger effect = higher value; cells stimulated with TPA for 15 min.
The target in assay [5] is Voltage-gated potassium channel subunit beta-2 (Rattus norvegicus) (UniProt P62483). Put plainly: inhibitors of rat Kvbeta2 reductase activity – biochemical, NADPH fluorescence, primary screen (AID 622;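 active = fluorescence slope higher than the sample average by over 3 SD, cut at about -0.22 in these data, passing the limit was not always enough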;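 also: slope of raw intensity against log time taken from 70 to 1610 s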). Particulars: recombinant KvBeta, 4-cyanobenzaldehyde reduction, at 10 µM, stronger effect = higher value.
For assay [6] the target is unchanged. Put plainly: enhancers of rat Kvbeta2 NADPH turnover – biochemical, NADPH fluorescence, primary screen (AID 623;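 active = NADPH fluorescence slope more negative than the mean of all samples by about 3 SD, 99.7% confidence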;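 also: fluorescence intensity change per second fitted from 20 to 320 s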). Conditions: Recombinant KvBeta, NADPH fluorescence decrease slope, 10 min; at 10 µM; stronger effect = lower value.
Assay [7] concerns the target Muscarinic acetylcholine receptor M4 (Homo sapiens) (UniProt P08173). Put plainly: M4-linked GIRK flux change, two-sided – cell-based, HEK293 M4/GIRK, thallium flux, BTC-AM, M4 allosteric agonist project, primary screen (AID 625).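 Also: thallium influx through GIRK channels coupled to M4 in HEK293 cells with BTC-AM dye.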 Particulars: at 10 µM, actives lie on both sides. In a few lines: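 Assay system: HEK293 cells with M4 receptor and GIRK channels / Controls: carbachol and DMSO controls / Schedule: 1 h dye loading, 2 min kinetic read / Technique: kinetic fluorescence with BTC-AM dye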

The nature of assay [8]: inhibitors of larval lipid processing in zebrafish, primary screen, whole organism, PED6 fluorescence, gall bladder and intestine (AID 686;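 active = a full or partial loss of lipid-probe fluorescence in the fish gall bladder, intestine or both, judged by eye; inactive = no fluorescence loss, or compound toxic to the fish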;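 also: signal comes from phospholipase A2 cleavage of quenched PED6 carried via bile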). Particulars: Zebrafish larvae PED6 lipid processing, fluorescence scoring; screened at 20 µM (by protocol). In a few lines: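 Doses: 20 µM single dose. Test system: live zebrafish larvae aged 5-7 days, whole organism. Quantity: five larvae per well. Measured by: By-eye fluorescence microscopy. Reagent: ingested quenched lipid PED6 at 100 nM. Read-out: visual per-well fluorescence inhibition score. Times: overnight exposure of larvae to compound plus PED6.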

The nature of assay [9]: loss of swimming-algae plug formation – whole organism, Chlamydomonas reinhardtii, WT vs cilia-less mutant, absorbance, 96-well, primary screen (AID 463189;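 active = inhibition at or above 50% relative to wild type and mutant plate controls; inactive = inhibition below 50%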;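 also: 0% = wild type cc124 cells in DMSO and 100% = ciliumless bld1 mutant cells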). Particulars: Chlamydomonas reinhardtii gravitaxis, OD600 absorbance, 2 days; at 10 µM; stronger effect = higher value.
Where [10] appears, read: measured here: cell density z-score.
Where [11] appears, read: measured here: nuclear c-Myc green intensity z-score.
Where [12] appears, read: measured here: nuclear pErk red intensity z-score, stronger effect = higher value.

Chain of Voltage-gated potassium channel subunit beta-2 (Rattus norvegicus) (P62483 whole entry, looked up): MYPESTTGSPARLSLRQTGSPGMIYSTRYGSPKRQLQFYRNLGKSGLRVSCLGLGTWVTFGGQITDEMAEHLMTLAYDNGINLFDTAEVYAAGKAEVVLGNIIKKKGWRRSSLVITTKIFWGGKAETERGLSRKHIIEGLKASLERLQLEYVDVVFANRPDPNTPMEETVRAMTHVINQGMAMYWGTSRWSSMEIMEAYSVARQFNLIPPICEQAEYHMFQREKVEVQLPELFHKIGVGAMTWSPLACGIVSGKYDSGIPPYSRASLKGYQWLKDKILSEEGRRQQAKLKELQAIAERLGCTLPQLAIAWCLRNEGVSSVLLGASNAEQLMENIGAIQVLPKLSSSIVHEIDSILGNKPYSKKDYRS
Chain of Dual specificity protein phosphatase 6 (Homo sapiens) (Q16828 whole entry, looked up): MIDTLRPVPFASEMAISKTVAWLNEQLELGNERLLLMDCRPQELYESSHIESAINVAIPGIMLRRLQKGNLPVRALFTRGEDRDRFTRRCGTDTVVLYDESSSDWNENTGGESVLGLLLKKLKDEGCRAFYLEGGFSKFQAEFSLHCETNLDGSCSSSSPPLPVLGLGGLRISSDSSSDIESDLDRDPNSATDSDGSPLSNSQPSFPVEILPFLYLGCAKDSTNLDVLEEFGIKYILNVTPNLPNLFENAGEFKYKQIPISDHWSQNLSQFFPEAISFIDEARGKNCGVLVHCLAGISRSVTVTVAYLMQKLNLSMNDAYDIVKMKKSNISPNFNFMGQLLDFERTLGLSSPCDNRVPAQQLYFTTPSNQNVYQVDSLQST
Chain of Muscarinic acetylcholine receptor M4 (Homo sapiens) (P08173 whole entry, looked up): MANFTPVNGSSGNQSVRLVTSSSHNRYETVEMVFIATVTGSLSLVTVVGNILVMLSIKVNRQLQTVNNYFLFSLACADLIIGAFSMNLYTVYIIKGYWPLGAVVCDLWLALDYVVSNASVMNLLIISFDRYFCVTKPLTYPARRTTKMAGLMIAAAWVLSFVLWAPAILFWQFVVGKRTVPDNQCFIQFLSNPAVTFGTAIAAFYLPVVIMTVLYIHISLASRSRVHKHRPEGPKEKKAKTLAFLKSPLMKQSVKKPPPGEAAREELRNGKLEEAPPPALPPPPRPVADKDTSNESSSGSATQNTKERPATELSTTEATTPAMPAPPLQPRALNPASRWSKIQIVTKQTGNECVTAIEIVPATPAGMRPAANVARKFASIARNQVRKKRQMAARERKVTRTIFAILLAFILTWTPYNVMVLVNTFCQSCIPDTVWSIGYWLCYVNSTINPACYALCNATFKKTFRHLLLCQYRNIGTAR

As for `COc1ccc(CCNc2oc(COc3ccccc3)nc2C#N)cc1`, the cell count in assay [1] amounted to 481. Further, the inhibition (as a rule, the change of the read-out against control, counted positive when it falls) was -2.4% (inactive) in assay [1], -411% (inactive) in assay [2], -3.95% (inactive) in assay [4] and -2.43% (inactive) in assay [9]. In [2], this compound displayed a nuclei count of 140%. Also, the z-score in assay [3] (setting [10]) was found to be 0.781; in assay [3] (setting [11]), 0.424; in assay [3] (setting [12]), 0.61. The fluorescence slope in [5] is -0.409 (inactive); in [7], 0.00409 (inactive). For the same compound, the NADPH fluorescence slope in [6] was -5.2e-05 (inactive). Besides, the compound was called inactive in assay [8].

As for `Cc1cc(C)n(CC2CC(=O)N(c3ccc(C)c(Cl)c3)C2=O)n1` (stereo unspecified), the cell count in assay [1] worked out at 597. The inhibition in assay [1] was -3.7% (inactive); in assay [2], 19% (inactive); in assay [4], 12.8% (inactive); in [9] it was -14.7% (inactive). In assay [2], this compound displayed a nuclei count of 93.4%. The z-score in assay [3] (setting [10]) was 1.31; in assay [3] (setting [11]), -0.417; in assay [3] (setting [12]), 0.186. The fluorescence slope in assay [5] was -0.517 (inactive); in [7] it was 0.00527 (inactive). In addition, in assay [6], the NADPH fluorescence slope is -2.4e-05 (inactive). Besides, in assay [8], the result was inactive.

Consider `Cc1cc(C)c(C#N)c(OCC(=O)c2ccccc2)n1`, for which, in [1], the cell count stood at 450. Besides, the inhibition in [1] is -5.3% (inactive); in assay [2], -69% (inactive); in [4], -3.95% (inactive); in assay [9], -6.74% (inactive). This compound returned a nuclei count in assay [2] of 156%. For the same compound, the values for the z-score in [3] (setting [10]), in assay [3] (setting [11]) and in assay [3] (setting [12]) were -0.815, 1.05 and 0.134, respectively. Also, the fluorescence slope in assay [5] was -0.405 (inactive); in assay [7], 0.00481 (inactive). In [6], the NADPH fluorescence slope is -3.4e-05 (inactive). In addition, the compound was called inactive in [8].

With `CCCSc1nnc(NC(=O)Nc2ccc(F)cc2)s1`, the cell count in [1] amounted to 660. In addition, the inhibition is -13.9% (inactive) in assay [1], -24% (inactive) in [2], 20.2% (inactive) in assay [4] and 6.75% (inactive) in assay [9]. This compound gave a nuclei count in assay [2] of 182%. Besides, the z-score in [3] (setting [10]) is 0.28; in assay [3] (setting [11]), -1.17; in assay [3] (setting [12]), -0.511. For the same compound, the fluorescence slope was -0.488 (inactive) in assay [5] and 0.00807 (inactive) in [7]. For the same compound, in assay [6], the NADPH fluorescence slope is -6.8e-05 (inactive). In assay [8], the result was inactive.

On to `COc1ccc(-n2ncc3c(NCCCn4ccnc4)ncnc32)cc1`, for which the cell count in assay [1] was found to be 614. In addition, the inhibition in assay [1] is -4% (inactive); in assay [2], 0.9% (inactive); in assay [4], 3.42% (inactive); in assay [9] it was 1.19% (inactive). This compound showed a nuclei count in assay [2] of 170%. The z-score was -0.682 in assay [3] (setting [10]), 1.35 in assay [3] (setting [11]) and -0.266 in assay [3] (setting [12]). Moreover, the figures for the fluorescence slope in assay [5] and in [7] were -0.394 (inactive) and 0.00474 (inactive), respectively. In addition, in [6], the NADPH fluorescence slope was -5.9e-06 (inactive). Besides, in assay [8], the compound was called inactive.

For the compound `COc1cc(C2C(C(=O)c3sc(C)nc3C)=C(O)C(=O)N2CCN(C)C)cc(OC)c1OC` (stereo unspecified), the cell count in assay [1] came to 398. Further, the inhibition is 3.6% (inactive) in [1], -36.2% (inactive) in [2], 3.56% (inactive) in [4] and -3.66% (inactive) in assay [9]. In [2], the nuclei count is 155%. The figures for the z-score in assay [3] (setting [10]), in assay [3] (setting [11]) and in assay [3] (setting [12]) were 0.333, 0.0451 and 0.204, respectively. The fluorescence slope in [5] was -0.446 (inactive); in [7] it was 0.00444 (inactive). In assay [6], the NADPH fluorescence slope was -0.000115 (inactive). Further, the compound was called inactive in assay [8].

Turning to `CSc1nc2sc3c(c2c2nncn12)CCC3`, the cell count in assay [1] turned out to be 595. For the same compound, the inhibition is -9.4% (inactive) in assay [1], -93% (inactive) in assay [2], -13.3% (inactive) in assay [4] and 46.8% (inactive) in assay [9]. The compound also displayed a nuclei count in assay [2] of 148%. The results for the z-score in assay [3] (setting [10]), in assay [3] (setting [11]) and in [3] (setting [12]) were -0.00236, -1.35 and -0.539, respectively. Besides, the fluorescence slope in [5] was -0.46 (inactive); in assay [7], 0.00506 (inactive). Also, the NADPH fluorescence slope in [6] is -9.7e-05 (inactive). Moreover, the call in [8] was inactive.
